Results reported in ChEMBL document CHEMBL4823286, “Synthesis and evaluation of novel 2,4-diaminopyrimidines bearing a sulfoxide moiety as anaplastic lymphoma kinase (ALK) inhibition agents” (Bioorg Med Chem Lett, 2021).

Assays:
[1] = system: NCI-H2228; assay: Antiproliferative activity against human NCI-H2228 cells assessed as inhibition of cell proliferation measured by CCK8 assay; type: functional, cell-based
Method in brief: (§1)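 Cell proliferation inhibition; IC50 given as mean ± SD of three independent experiments.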

[2] = system: BaF3; assay: Antiproliferative activity against mouse BaF3 cells overexpressing ALK assessed as inhibition of cell proliferation measured by CCK8 assay; type: functional, cell-based; method in brief: as §1
[3] = system: NCI-H2228; assay: Induction of apoptosis in human NCI-H2228 cells assessed as viable cells at 25 nM measured after 24 hrs by Annexin V-FITC/PI staining based flow cytometry assay (reference value: 95.6%); type: functional; settings: read-out: Activity
Method in brief: (§2)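 After 24 h or 48 h exposure (5, 25, 50 nM; DMSO 0.01% control), NCI-H2228 cells were harvested, double-stained with Annexin V-FITC and PI and run on flow cytometry. Stage percentages quantified by software; three experiments, representative shown.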

[4] = system: NCI-H2228; assay: Induction of apoptosis in human NCI-H2228 cells assessed as early apoptotic cells at 25 nM measured after 24 hrs by Annexin V-FITC/PI staining based flow cytometry assay (reference value: 2.18%); type: functional; method in brief: as §2
[5] = system: NCI-H2228; assay: Induction of apoptosis in human NCI-H2228 cells assessed as late apoptotic cells at 25 nM measured after 24 hrs by Annexin V-FITC/PI staining based flow cytometry assay (reference value: 2.02%); type: functional; method in brief: as §2
[6] = system: NCI-H2228; assay: Induction of apoptosis in human NCI-H2228 cells assessed as necrotic cells at 25 nM measured after 24 hrs by Annexin V-FITC/PI staining based flow cytometry assay (reference value: 0.21%); type: functional; method in brief: as §2
[7] = system: NCI-H2228; assay: Induction of apoptosis in human NCI-H2228 cells assessed as viable cells at 25 nM measured after 48 hrs by Annexin V-FITC/PI staining based flow cytometry assay (reference value: 95.3%); type: functional; settings: read-out: Activity; method in brief: as §2
[8] = system: NCI-H2228; assay: Induction of apoptosis in human NCI-H2228 cells assessed as early apoptotic cells at 25 nM measured after 48 hrs by Annexin V-FITC/PI staining based flow cytometry assay (reference value: 1.58%); type: functional; method in brief: as §2
[9] = system: NCI-H2228; assay: Induction of apoptosis in human NCI-H2228 cells assessed as late apoptotic cells at 25 nM measured after 48 hrs by Annexin V-FITC/PI staining based flow cytometry assay (reference value: 0.23%); type: functional; method in brief: as §2
[10] = system: NCI-H2228; assay: Induction of apoptosis in human NCI-H2228 cells assessed as necrotic cells at 25 nM measured after 48 hrs by Annexin V-FITC/PI staining based flow cytometry assay (reference value: 2.88%); type: functional; method in brief: as §2

SMILES | IC50 [1] [nM] | IC50 [2] [nM] | further results
CC[S+]([O-])c1ccccc1Nc1nc(Nc2cc(N)c(N(C)CCN(C)C)cc2OC)ncc1Cl (stereo unspecified) | 2630 | 75 | –
CC[S+]([O-])c1cc(F)ccc1Nc1nc(Nc2ccc(N3CCCN(C)CC3)cc2OC)ncc1Cl (stereo unspecified) | 64.5 | 26.7 | –
CC[S+]([O-])c1cc(Cl)ccc1Nc1nc(Nc2ccc(N3CCN(C)CC3)cc2OC)ncc1Cl (stereo unspecified) | 134 | 128 | –
CCC(=O)Nc1cc(Nc2ncc(Cl)c(Nc3ccc(F)cc3[S+]([O-])CC)n2)c(OC)cc1N(C)CCN(C)C (stereo unspecified) | 48.1 | 47.2 | –
CCC(=O)Nc1cc(Nc2ncc(Cl)c(Nc3ccccc3[S+]([O-])CC)n2)c(OC)cc1N(C)CCN(C)C (stereo unspecified) | 55.4 | 35.4 | –
COc1cc(N2CCC(N3CCN(C)CC3)CC2)ccc1Nc1ncc(Cl)c(Nc2ccccc2P(C)(C)=O)n1 [BRIGATINIB] | 31.2 | 8.49 | viability at 0.025 µM [3]: 81.9%; Activity [4]: 14.4%; Activity [5]: 3.47%; Activity [6]: 0.2%; viability at 0.025 µM [7]: 52%; Activity [8]: 12.7%; Activity [9]: 31%; Activity [10]: 4.32%
CC[S+]([O-])c1cc(F)ccc1Nc1nc(Nc2ccc(N(C)CCN(C)C)cc2OC)ncc1Cl (stereo unspecified) | 84.3 | 34.7 | –
CC[S+]([O-])c1ccccc1Nc1nc(Nc2ccc(N3CCCN(C)CC3)cc2OC)ncc1Cl (stereo unspecified) | 51.5 | 23.5 | –
CC[S+]([O-])c1ccccc1Nc1nc(Nc2ccc(N(C)CCN(C)C)cc2OC)ncc1Cl (stereo unspecified) | 69.3 | 26.3 | –
